Hsp70 activator – switches on Hsp70 transcription; HeLa Hsp70 promoter luciferase reporter, luminescence; scaled: vehicle 0, proteasome-inhibitor control 100%; activation, % at 10 µM; hit rate 0.04% among 200,000; AID 1203;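 active means activation above the mean across all tested compounds plus 3 SD, cutoff set per campaign, cut at about 5.5% in these data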;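 further: 100% = MG132 at 30 µM as the positive control and 0% = DMSO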
Pf gametocyte – kills late stage P. falciparum gametocytes. P. falciparum stage V gametocytes, ATP luminescence, 24 h. inhibition, % at 10.9 µM. hit rate 0.065% among 150,000. AID 743093;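 active means inhibition above the mean plus 3 SD of compounds within the control limits, set per campaign, cut at about 38% in these data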;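 further: 0% = DMSO wells and 100% = medium only without gametocytes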
MDM2 E3 inh – inhibitors of human Mdm2 E3 ubiquitin ligase. Q00987. signal enhancement, % at 5 µM. hit rate 0.11% among 210,000. AID 1230. cell-based MDM2 ubiquitination luciferase reporter, 2 h; 0 = plate control, 100 = twice control, blank-subtracted;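 active means signal enhancement of 30% or more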;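 further: luminescence tracks abundance of the self-degrading MDM2-luciferase fusion protein; higher signal means inhibition of MDM2 E3 ligase activity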
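test system = mammalian cells stably expressing self-ubiquitinating, self-degrading MDM2 E3–luciferase fusion | quantity = 2000 cells/well | incubation = cell settling 4 h, compound treatment 2 h, both 37 °C | signal = luminescence with SteadyLite reagent, 15 min at room temperature | evaluation = % enhancement relative to plate controls after blank subtraction | benchmarks = plate controls and plate blanks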
Wee1 stabilizer – blocks degradation of human Wee1 kinase; hit rate 1.2% among 220,000; HeLa Luc-Wee1K328M stability, luciferase luminescence; 100% = proteasome inhibitor MG132 effect; AID 1321; P30291; reporter increase, % at 5 µM;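 active means activation above the mean of all tested compounds plus 3 SD, set per screening run, cut at about 8.8% in these data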;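 further: cells exposed to compound for 20 h before luminescence read; 0% = DMSO alone and 100% = MG132 at 30 µM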
Target sequence (P30291 whole entry K328M): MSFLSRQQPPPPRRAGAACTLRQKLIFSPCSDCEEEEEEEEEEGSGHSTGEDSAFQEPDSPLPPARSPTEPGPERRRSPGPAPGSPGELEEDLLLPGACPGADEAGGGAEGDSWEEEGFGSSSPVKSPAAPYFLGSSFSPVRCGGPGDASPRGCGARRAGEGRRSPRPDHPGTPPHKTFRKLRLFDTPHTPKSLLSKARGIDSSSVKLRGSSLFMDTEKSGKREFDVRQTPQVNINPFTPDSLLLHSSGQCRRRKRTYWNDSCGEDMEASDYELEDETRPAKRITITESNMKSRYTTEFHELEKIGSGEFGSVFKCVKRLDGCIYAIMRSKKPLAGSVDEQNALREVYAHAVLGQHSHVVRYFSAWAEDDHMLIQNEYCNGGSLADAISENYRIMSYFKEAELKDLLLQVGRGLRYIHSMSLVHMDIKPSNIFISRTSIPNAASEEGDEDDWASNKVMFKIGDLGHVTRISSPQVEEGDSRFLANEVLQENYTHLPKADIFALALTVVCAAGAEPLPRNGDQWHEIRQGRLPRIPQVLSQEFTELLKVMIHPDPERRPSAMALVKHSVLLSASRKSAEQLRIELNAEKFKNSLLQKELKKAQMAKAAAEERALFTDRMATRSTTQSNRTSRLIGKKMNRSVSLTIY
Active calls of the source: *; nt = no result shown; ! = a repeat was not active. Sampled rows, rich in hits. Any-hit rate of the full collection: about 1.3%.

SMILES | Hsp70 activator | Pf gametocyte | MDM2 E3 inh | Wee1 stabilizer
COc1ccc2nc(NC(=O)c3cccc(-c4cc5ccccc5oc4=O)c3)sc2c1 | 0 | 49* | -19 | 8
CCCCNC(C(=O)Nc1ccc(Cl)c([N+](=O)[O-])c1)c1ccccc1 (centres undefined) | 0 | -2 | -8 | 0
O=C(Nn1c(C2CCCCC2)nc2ccccc2c1=O)c1ccc([N+](=O)[O-])cc1 | 0 | 42* | -20 | 5
O=C(O)c1ccc(NC(=S)NCc2ccccc2)cc1 | nt | -9 | nt | nt
CC(C)NC(=O)c1nc2c(nnn2Cc2cccc(Cl)c2)c(=O)[nH]1 | nt | -3 | nt | nt
COc1ccc(NC(=O)CSc2nc3ncccc3[nH]2)cc1OC | 0 | -17 | -18 | 11*
Cc1nnc(N(C)C(=O)c2ccc3c(c2)OCO3)s1 | 0 | nt | -1 | -2
CC(C)NC(=O)C1CCN(C(=O)c2ccc(-c3ccccc3)cc2)CC1 | 0 | nt | 16 | 11*
Cc1ccc(S(=O)(=O)N(C)C)cc1-n1c(SCC(=O)Nc2ccc(F)cc2Cl)nc2ccccc2c1=O | 0 | -2 | 13 | 8.9*
COc1ccc2c(c1)C(=O)CC(O)(C(F)F)O2 (centres undefined) | nt | 0 | -13 | 9.8*
O=C(Nc1ccc2c(c1)OCO2)c1cncc(Br)c1 | 0 | nt | -12 | 21*
O=C(NCC1CCCO1)C1CCCN1C(=O)Nc1ccc(Cl)c(Cl)c1 (centres undefined) | 0 | -20 | -21 | 1
O=C(Cn1c(C(F)(F)F)nc2ccccc21)Nc1ccccc1C(=O)O | 0 | 39* | -20 | 0
COc1ccccc1-c1nnc(-c2ccc(C)cc2)o1 | nt | -17 | nt | nt
CC(Sc1nnc(NCc2ccccc2)s1)C(=O)Nc1ccc2c(c1)C(=O)c1ccccc1C2=O (centres undefined) | 0 | -8 | -6 | 1
O=C1CN(C(=O)CSc2nc(-c3ccc(Cl)cc3)cs2)c2ccccc2N1 | 0 | -5 | 1 | 2
CN(C)/C=C/C(=O)c1cnc(-c2ccccc2)s1 | 0 | 9 | -16 | 10*
O=C(CSc1nnc(-c2ccc(F)cc2)c2ccccc12)Nc1cccc(Cl)c1 | 0 | 3 | -8 | 0
COc1ccc(CN2C(=O)c3ccccc3C2C(=O)NC2CCCCCC2)c(OC)c1 (centres undefined) | 0 | -30 | -18 | 2
COc1cc(/C=C(/C#N)C(=O)Nc2ccccc2)ccc1OCc1ccc(C(=O)O)cc1 | 0 | 5 | -11 | -3
Cc1ccccc1C(=O)NC1CCN(Cc2nnnn2Cc2ccccc2)CC1 | 0 | 8 | -4 | -2
CCn1c(SCC(=O)NC(=O)NCc2ccco2)nc2sc(C)c(C)c2c1=O | 0 | nt | -29 | 9.8*
N#Cc1cc(S(=O)(=O)c2ccc(Cl)cc2)c(N)[nH]c1=O | 0 | 21 | -7 | 11*
Cc1ccc(NC(=O)Nc2cccc([N+](=O)[O-])c2)cc1F | 0 | -15 | -11 | -1
Cc1nn(C)c2ncc(C(=O)c3cc(F)ccc3O)cc12 | 0 | 16 | -13 | 6
SMILES | Hsp70 activator | Pf gametocyte | MDM2 E3 inh | Wee1 stabilizer
COc1ccc(C(=O)Oc2ccc(/C=N/O)cc2)cc1 | 0 | 40* | -16 | 0
O=C(Nc1ccccc1N1CCN(C(=O)c2ccc(Cl)cc2)CC1)c1ccc2c(c1)OCO2 | 0 | -12 | -15 | 0
O=C1Cc2ccccc2C(=O)N1OCc1ccc(Cl)cc1 | 0 | 41* | -13 | -1
O=C(C1CCCN(Cc2ccccc2Br)C1)N1CCCCC1 (centres undefined) | 0 | -17 | -10 | 11*
O=C(COc1ccc2c(c1)CCC2)N1CCN(c2ccccc2F)CC1 | 0 | nt | nt | 10*
CN(C)c1ccc(/C=N/N2C(=O)c3ccccc3C2=O)cc1 | nt | -3 | nt | -1
O=C(c1ccc([N+](=O)[O-])cc1Cl)N1CCN(c2ccccn2)CC1 | nt | -4 | 0 | -2
CCOC(=O)N1CCN(Cc2ccc(O)c3ncccc23)CC1 | 0 | 3 | 0 | -1
O=C(Oc1ccc(-c2csnn2)cc1)C1CC1 | nt | 10 | -11 | -1
COc1nc2ccccc2nc1CCC(=O)O | 0 | nt | -6 | 1
Cc1ccc2c(c1)c1ccc3c(c1n2C)C(=O)C=CC3=O | nt | nt | 40* | -2
NC(=O)CCCc1nc(-c2ccccc2Cl)no1 | 0 | nt | 1 | 10*
CCCc1nc2ccc(NC(=O)NCCC(=O)OCC)cc2c(=O)n1Cc1cccc(Cl)c1 | 0 | nt | -8 | 17*
COc1cc(C(=O)OCC(=O)NC(=O)C2CCCCC2)ccc1OC(F)F | 1 | nt | 2 | 9.8*
Cc1ccc2c(c1)C(c1ccccc1)N(C(=O)c1ccc3c(c1)OCO3)CC(=O)N2 (centres undefined) | nt | -6 | -1 | 2
Cc1ccc(C)c(S(=O)(=O)N2CCN(Cc3ccc(O)c4ncccc34)CC2)c1 | 0 | 21 | -3 | 9.3*
CC(NC(=O)c1ccccc1)c1nnc(SCc2nc3ccccc3c(=O)[nH]2)n1C (centres undefined) | 0 | -24 | 0 | 8.8*
O=C(c1ccc(Cl)cc1[N+](=O)[O-])N1CCN(c2ccccn2)CC1 | 0 | -8 | -10 | 9.3*
CCN1C[C@@H]2[C@@H]3C(=O)N(Cc4ccccc4)C(=O)[C@@H]3[C@](CC)(C1=O)N2C(=O)c1ccc(Cl)cc1 | nt | -13 | nt | nt
Fc1cccc(Cl)c1/C=N/n1c(-c2cccnc2)n[nH]c1=S | 0 | -1 | 45* | 2
CC(=O)/C(=C\N(C)C)Sc1ccc(Cl)cc1 | nt | 9 | -10 | 9.1*
COc1ccccc1NS(=O)(=O)c1cccc(NC(=O)Nc2cccc(Cl)c2)c1 | 0 | 4 | 7 | -3
COc1cccc(OC)c1C(=O)Nn1c(C2CCC2)nc2ccccc2c1=O | 0 | -11 | -3 | 6
CC(=O)COC(=O)CNC(=O)c1ccc(Br)cc1 | 0 | 7 | 0 | -1
CCN1CCN(c2ccc(NC(=O)c3ccc4c(c3)[nH]c(=O)n4Cc3ccc(OC)cc3)cc2)CC1 | 0 | -13 | 8 | 3
SMILES | Hsp70 activator | Pf gametocyte | MDM2 E3 inh | Wee1 stabilizer
COc1ccc(NC(=O)CN(C)Cc2c(F)cccc2Cl)cc1S(=O)(=O)N1CCCCC1 | -1 | -4 | -8 | 0
Cc1nn(-c2ccccc2)c2c1C(c1ccc(Br)s1)C(C#N)=C(N)O2 (centres undefined) | 0 | nt | -21 | 9.1*
O=C1CCCCC1Sc1nnc(Nc2ccccc2)s1 (centres undefined) | 0 | nt | -16 | 8.9*
CCN1C/C(=C\c2cccc([N+](=O)[O-])c2)C(=O)/C(=C/c2cccc([N+](=O)[O-])c2)C1 | 0 | -14 | 39* | 1
N=C1C(c2nc3ccccc3[nH]2)=C(O)CN1c1ccccc1 | 0 | nt | 41* | 5
O=C1c2ccccc2C(=O)N1OCc1ccc(Cl)cc1 | 0 | nt | -7 | 0
CC1(C)NC(=O)N(CCCOc2ccccc2Br)C1=O | 0 | 5 | -5 | -2
O=C(Cc1ccc(-n2c(=O)c3ccccc3n(Cc3ccccc3Cl)c2=O)cc1)NCC1CCCO1 (centres undefined) | 0 | 12 | 30* | 0
c1ccc(C[C@H]2CNCCN2CC2(c3ccccc3)CC2)cc1 | nt | -13 | nt | nt
CC(C(=O)Nc1ccccc1Oc1ccccc1)c1ccccc1 (centres undefined) | 0 | 60* | -3 | -1
